Reference: ChEMBL document CHEMBL4673184, “Synthesis and biological evaluation of S-lipidated lipopeptides of a connexin 43 channel inhibitory peptide” (RSC Med Chem, 2020)
Active and inactive are the calls of the source. The rule behind the calls is not given here. Where a SMILES comes first, the peptide text is derived from it. [ ]: non-standard residue; d: D form. The star is where a group is joined. Ethyl(2-stearoyloxy) = CCCCCCCCCCCCCCCCCC(=O)OCC*; Ethyl(2-palmitoyloxy) = CCCCCCCCCCCCCCCC(=O)OCC*; Mpa = O=C(O)CCS

What was measured:
[1] = Stability in rat plasma assessed as half life at 150 ug/l measured up to 60 mins by HPLC analysis; format: ADME, cell-free
How it was run: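 Peptide from a 20 mg/L water stock incubated in 25% rat serum (v/v) in PBS pH 7.4 at a final 150 μg/L, 37 °C. Samples taken at 0-60 min and quenched with MeCN plus 15% TCA, held overnight at 4 °C, then centrifuged. Remaining peptide measured by C18 RP-HPLC peak area at 210 nm relative to t=0. Run in triplicate.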

[2] = biological target: Gap junction alpha-1 protein (Homo sapiens) (UniProt P17302); experiment: Inhibition of Cx43 in hypoxic-acidic ion-shifted ringers solution-induced human cerebral microvascular endothelial cell model of ischaemic injury assessed as ATP release at 10 uM measured after 2 hrs by luciferin-luciferase based luminescence assay relative to control; parameters: scale not given: the % may be the effect or the level left
Chain of Gap junction alpha-1 protein (Homo sapiens) (P17302 whole entry): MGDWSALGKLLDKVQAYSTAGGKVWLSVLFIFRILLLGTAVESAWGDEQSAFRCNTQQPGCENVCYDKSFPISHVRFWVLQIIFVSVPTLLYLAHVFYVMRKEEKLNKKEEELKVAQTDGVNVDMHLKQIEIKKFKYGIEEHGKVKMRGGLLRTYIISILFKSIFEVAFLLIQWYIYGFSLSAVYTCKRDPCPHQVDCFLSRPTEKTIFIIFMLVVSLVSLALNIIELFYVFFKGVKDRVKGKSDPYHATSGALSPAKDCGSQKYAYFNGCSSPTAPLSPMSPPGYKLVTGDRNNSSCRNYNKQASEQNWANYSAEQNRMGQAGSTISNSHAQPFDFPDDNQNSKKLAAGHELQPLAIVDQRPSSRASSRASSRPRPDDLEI
How it was run: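 hCMVEC (passages 8-17) seeded at 2 x 10^6/well on collagen-I (1 µg/cm²) and grown 48 h to a confluent monolayer. Washed in NR, then exposed 2 h in HAIR (pH 6.6, N₂-bubbled, low Ca²⁺, K-gluconate/NMDG) containing peptide at 10 µM. Supernatant diluted 1:10 in firefly luciferase mix and read at 560 nm against an ATP standard (0-50 nM). Expressed as % of HAIR-only, mean of n=3.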

Row | Compound | half-life at 150 ug/l [1] | Activity [2]
1 | CC(C)C[C@H](NC(=O)[C@H](Cc1ccccc1)NC(=O)[C@H](CS)NC(=O)[C@H](CC(=O)O)NC(=O)[C@@H](N)C(C)C)C(=O)N[C@@H](CO)C(=O)N[C@@H](CCCNC(=N)N)C(=O)N1CCC[C@H]1C(=O)N[C@H](C(=O)N[C@@H](CCC(=O)O)C(=O)N[C@@H](CCCCN)C(=O)N[C@H](C(=O)O)[C@@H](C)O)[C@@H](C)O (H-VDCFLSRPTEKT-OH) | 5 min | 53.8%
2 | CCCCCCCCCCCCCCCC(=O)OCCSCCC(=O)N[C@H](C(=O)N[C@@H](CC(=O)O)C(=O)N[C@@H](CS)C(=O)N[C@@H](Cc1ccccc1)C(=O)N[C@@H](CC(C)C)C(=O)N[C@@H](CO)C(=O)N[C@@H](CCCNC(=N)N)C(=O)N1CCC[C@H]1C(=O)N[C@H](C(=O)N[C@@H](CCC(=O)O)C(=O)N[C@@H](CCCCN)C(=O)N[C@H](C(=O)O)[C@@H](C)O)[C@@H](C)O)C(C)C ([Mpa](Ethyl(2-palmitoyloxy))VDCFLSRPTEKT-OH) |  | inactive
3 | CCCCCCCCCCCCCCCCCC(=O)OCCSCCC(=O)N[C@H](C(=O)N[C@@H](CC(=O)O)C(=O)N[C@@H](CS)C(=O)N[C@@H](Cc1ccccc1)C(=O)N[C@@H](CC(C)C)C(=O)N[C@@H](CO)C(=O)N[C@@H](CCCNC(=N)N)C(=O)N1CCC[C@H]1C(=O)N[C@H](C(=O)N[C@@H](CCC(=O)O)C(=O)N[C@@H](CCCCN)C(=O)N[C@H](C(=O)O)[C@@H](C)O)[C@@H](C)O)C(C)C ([Mpa](Ethyl(2-stearoyloxy))VDCFLSRPTEKT-OH) |  | inactive
